ChEMBL document CHEMBL1275442, “Pharmacokinetics and tissue distribution of anidulafungin in rats” (Antimicrob Agents Chemother, 2008)

Columns and labels:
Assay type in all cases: ADME, organism-based
Conditions in all cases: in vivo
Kidney [1] = assay: Half life in F344 rat kidney assessed as total compound-derived radioactivity at 5 mg/kg, iv administered as single bolus dose […]; design: dose 5 mg/kg, route intravenous
Procedure, shortened: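 Male F344 rats, 10 to 11 weeks old and 223.6 to 243.8 g, got one iv dose of [14C]anidulafungin at 5 mg/kg over about 5 min. Blood, CSF, kidney, liver, lung, quadriceps, spleen and skin were sampled predose and at 0.083 to 72 h, 3 rats per time. Total radioactivity (parent plus metabolites) was measured by liquid scintillation counting. Parameters were noncompartmental, from a composite mean profile.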

Plasma = assay: AUC (0 to infinity) in F344 rat plasma assessed as total compound-derived radioactivity per gram of tissue at 5 mg/kg, iv administered as single bolus dose […]; design: time infinity, dose 5 mg/kg, route intravenous
Procedure, shortened: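 Same F344 study: single 5 mg/kg IV [¹⁴C]anidulafungin given over about 5 min. Total drug-derived radioactivity (parent plus metabolites) counted by liquid scintillation, in […]. Noncompartmental analysis of the composite mean profile.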

Kidney [2] = assay: Drug level in Long Evans rat kidney assessed as low disposition of radioactivity per gram of tissue at 5 mg/kg, iv administered as single bolus dose measured 72 hrs postdose by autoradiography; design: dose 5 mg/kg, route intravenous
Procedure, shortened: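 Male pigmented Long Evans (HsdBlu:LE) rats, 7.5 weeks old, 202 to 217 g, single iv [¹⁴C]anidulafungin; one rat per sampling time. Euthanized by isoflurane and cardiac-puncture exsanguination. Sagittal whole-body sections quantified by phosphorimaging autoradiography, single samples corrected for section thickness across multiple sections per tissue. Concentrations (μg eq/g drug-derived radioactivity) interpolated from least-squares standard curves per scan.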

SMILES: CCCCCOc1ccc(-c2ccc(-c3ccc([14C](=O)N[C@H]4C[C@@H](O)[C@@H](O)NC(=O)[C@@H]5[C@@H](O)[C@@H](C)CN5C(=O)[C@H]([C@@H](C)O)NC(=O)[C@H]([C@H](O)[C@@H](O)c5ccc(O)cc5)NC(=O)[C@@H]5C[C@@H](O)CN5C(=O)[C@H]([C@@H](C)O)NC4=O)cc3)cc2)cc1 [14C-ANIDULAFUNGIN]
- t1/2 (Kidney [1]): 48.5 h
- AUC (Plasma): 177.87 ugequiv.hr/g
- Drug uptake (Kidney [2]): 1.97 ugequiv
